In ChEMBL document CHEMBL3091303, “1,3-Dialkyl-substituted tetrahydropyrimido[1,2-f]purine-2,4-diones as multiple target drugs for the potential treatment of neurodegenerative diseases” (Bioorg Med Chem, 2013):

Legend:
[1] = target: T1, Amine oxidase [flavin-containing] B (Homo sapiens, UniProt P27338); assay: Inhibition of human MAO-B
T1 sequence (P27338 whole entry): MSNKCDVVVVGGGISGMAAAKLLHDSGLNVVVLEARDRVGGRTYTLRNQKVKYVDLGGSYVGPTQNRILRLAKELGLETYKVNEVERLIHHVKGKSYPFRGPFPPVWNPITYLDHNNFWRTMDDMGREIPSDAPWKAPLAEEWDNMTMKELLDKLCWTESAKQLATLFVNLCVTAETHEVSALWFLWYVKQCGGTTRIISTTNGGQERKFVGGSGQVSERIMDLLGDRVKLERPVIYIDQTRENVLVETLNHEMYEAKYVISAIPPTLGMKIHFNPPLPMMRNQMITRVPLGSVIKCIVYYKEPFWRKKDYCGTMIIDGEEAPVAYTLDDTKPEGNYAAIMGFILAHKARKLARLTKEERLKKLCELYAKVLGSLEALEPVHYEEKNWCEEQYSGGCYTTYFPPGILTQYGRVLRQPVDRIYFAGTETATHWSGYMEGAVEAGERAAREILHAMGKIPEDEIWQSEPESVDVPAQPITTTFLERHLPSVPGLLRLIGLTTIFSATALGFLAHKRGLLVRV

Adenosine receptor A2b = target: T2, Adenosine receptor A2b (Homo sapiens, UniProt P29275); assay: Displacement of [3H]PSB-603 from human adenosine A2B receptor
T2 sequence (P29275 whole entry): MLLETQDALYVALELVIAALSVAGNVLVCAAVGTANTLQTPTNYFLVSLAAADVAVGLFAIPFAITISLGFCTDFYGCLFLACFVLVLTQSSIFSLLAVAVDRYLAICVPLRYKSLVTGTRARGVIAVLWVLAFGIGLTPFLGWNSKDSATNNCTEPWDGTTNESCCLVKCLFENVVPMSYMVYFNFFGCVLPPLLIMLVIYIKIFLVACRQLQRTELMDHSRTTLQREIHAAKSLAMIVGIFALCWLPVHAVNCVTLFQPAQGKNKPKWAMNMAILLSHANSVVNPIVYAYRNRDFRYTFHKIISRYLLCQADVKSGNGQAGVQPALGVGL

[2] = target: T3, MAO-B (amine oxidase [flavin-containing] B) (Homo sapiens, UniProt P27338); assay: Inhibition of human MAO-B at 10 uM relative to control
T3 sequence (P27338 whole entry): T1 sequence (P27338 whole entry)
Method in brief: (§1)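 Human MAO-A and MAO-B inhibition, screened first at a test concentration of 10 µM.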

[3] = target: T4, MAO-A (amine oxidase [flavin-containing] A) (Homo sapiens, UniProt P21397); assay: Inhibition of human MAO-A at 10 uM relative to control; method in brief: as §1
T4 sequence (P21397 whole entry): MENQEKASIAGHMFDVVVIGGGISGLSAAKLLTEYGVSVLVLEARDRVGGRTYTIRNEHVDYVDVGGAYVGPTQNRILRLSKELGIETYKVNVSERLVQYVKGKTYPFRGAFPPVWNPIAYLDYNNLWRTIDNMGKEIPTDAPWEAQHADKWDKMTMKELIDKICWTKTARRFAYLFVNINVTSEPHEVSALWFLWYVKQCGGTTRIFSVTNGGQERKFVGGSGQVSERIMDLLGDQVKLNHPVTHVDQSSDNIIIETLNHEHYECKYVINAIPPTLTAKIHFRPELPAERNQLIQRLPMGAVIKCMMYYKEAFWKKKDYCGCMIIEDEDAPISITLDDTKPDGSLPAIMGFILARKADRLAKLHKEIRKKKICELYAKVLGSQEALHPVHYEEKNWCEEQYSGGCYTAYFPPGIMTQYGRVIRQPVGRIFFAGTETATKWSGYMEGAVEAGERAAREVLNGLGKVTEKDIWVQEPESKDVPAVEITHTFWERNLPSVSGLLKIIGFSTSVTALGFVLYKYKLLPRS

[4] = target: T5, Adenosine receptor A1 (Rattus norvegicus) (UniProt P25099); assay: Displacement of [3H]CCPA from adenosine A1 receptor in rat brain cortex relative to control; assay type: tissue-based; set-up: concentration or dose not given beside the values; details: concentration not given here
T5 sequence (whole entry): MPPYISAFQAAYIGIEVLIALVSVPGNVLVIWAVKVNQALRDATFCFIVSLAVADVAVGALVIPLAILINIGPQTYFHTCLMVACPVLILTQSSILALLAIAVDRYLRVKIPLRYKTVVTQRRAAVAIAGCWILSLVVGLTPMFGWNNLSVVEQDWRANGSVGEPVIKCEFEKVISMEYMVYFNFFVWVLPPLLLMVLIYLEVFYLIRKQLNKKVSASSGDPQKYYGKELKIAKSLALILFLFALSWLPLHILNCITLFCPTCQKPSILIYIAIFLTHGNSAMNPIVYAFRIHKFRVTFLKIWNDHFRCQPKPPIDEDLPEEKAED
Method in brief: (§2)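 Radioligand binding to rat A1 receptors in rat brain cortical membrane preparations. Values are given as Ki, or as % inhibition of radioligand binding at the indicated concentration.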

[5] = target: T6, Adenosine receptor A3 (Homo sapiens) (UniProt P0DMS8); assay: Displacement of [3H]PSB-11 from human adenosine A3 receptor expressed in CHO cells relative to control; assay type: cell-based; set-up: concentration or dose not given beside the values; details: concentration not given here
T6 sequence (whole entry): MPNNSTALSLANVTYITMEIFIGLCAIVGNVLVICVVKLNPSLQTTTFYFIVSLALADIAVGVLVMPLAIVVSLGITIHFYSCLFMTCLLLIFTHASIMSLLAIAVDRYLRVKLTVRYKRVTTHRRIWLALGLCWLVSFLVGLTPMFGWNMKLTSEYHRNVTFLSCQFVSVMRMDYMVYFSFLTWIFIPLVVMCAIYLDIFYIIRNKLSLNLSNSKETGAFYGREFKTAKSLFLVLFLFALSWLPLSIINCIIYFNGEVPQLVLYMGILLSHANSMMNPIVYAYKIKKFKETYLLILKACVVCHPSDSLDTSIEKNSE

Adenosine receptor A3 = target: T7, Adenosine receptor A3 (Homo sapiens, UniProt P0DMS8); assay: Displacement of [3H]PSB-11 from human adenosine A3 receptor expressed in CHO cells; assay type: cell-based
T7 sequence (P0DMS8 whole entry): T6 sequence (whole entry)

[6] = target: T8, Adenosine receptor A2b (Homo sapiens) (UniProt P29275); assay: Displacement of [3H]PSB-603 from human adenosine A2B receptor relative to control; set-up: concentration or dose not given beside the values; details: concentration not given here
T8 sequence (whole entry): T2 sequence (P29275 whole entry)

Adenosine receptor A1 [7] = target: T9, Adenosine receptor A1 (Rattus norvegicus, UniProt P25099); assay: Displacement of [3H]CCPA from adenosine A1 receptor in rat brain cortex; assay type: tissue-based; method in brief: as §2
T9 sequence (P25099 whole entry): T5 sequence (whole entry)

Adenosine receptor A2a = Adenosine receptor A2a (Rattus norvegicus, UniProt P30543); assay: Displacement of [3H]MSX-2 from adenosine A2A receptor in rat brain striatum; assay type: tissue-based
Sequence of Adenosine receptor A2a (P30543 whole entry): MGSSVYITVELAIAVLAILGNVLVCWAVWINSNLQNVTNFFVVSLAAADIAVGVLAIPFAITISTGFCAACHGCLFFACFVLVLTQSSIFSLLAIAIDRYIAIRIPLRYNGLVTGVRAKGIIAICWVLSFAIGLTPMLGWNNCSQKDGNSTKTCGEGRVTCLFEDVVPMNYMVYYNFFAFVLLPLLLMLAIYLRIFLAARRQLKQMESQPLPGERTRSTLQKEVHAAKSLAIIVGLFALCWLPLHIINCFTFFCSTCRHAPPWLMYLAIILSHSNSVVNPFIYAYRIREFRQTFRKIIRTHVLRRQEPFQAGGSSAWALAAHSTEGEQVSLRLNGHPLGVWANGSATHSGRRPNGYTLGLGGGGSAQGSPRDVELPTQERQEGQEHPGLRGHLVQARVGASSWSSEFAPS

[8] = target: T10, Amine oxidase [flavin-containing] A (Homo sapiens, UniProt P21397); assay: Inhibition of human MAO-A; method in brief: as §1
T10 sequence (P21397 whole entry): T4 sequence (P21397 whole entry)

Adenosine receptor A1 [9] = target: T11, Adenosine receptor A1 (Homo sapiens, UniProt P30542); assay: Displacement of [3H]CCPA from human adenosine A1 receptor expressed in CHO cells; assay type: cell-based
T11 sequence (P30542 whole entry): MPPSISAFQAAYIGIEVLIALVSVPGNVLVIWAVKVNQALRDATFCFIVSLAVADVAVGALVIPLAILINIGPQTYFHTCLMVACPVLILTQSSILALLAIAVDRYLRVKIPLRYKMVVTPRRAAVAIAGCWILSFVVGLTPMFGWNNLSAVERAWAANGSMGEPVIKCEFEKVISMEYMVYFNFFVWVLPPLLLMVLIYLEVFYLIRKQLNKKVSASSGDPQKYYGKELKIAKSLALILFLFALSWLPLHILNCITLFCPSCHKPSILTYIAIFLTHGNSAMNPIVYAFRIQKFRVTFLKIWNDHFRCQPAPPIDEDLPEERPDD
Method in brief: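 Radioligand binding to human receptors recombinantly expressed in Chinese hamster ovary (CHO) cells. Results are Ki, or % inhibition of radioligand binding at the indicated concentration.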

Row | SMILES | IC50 [1] [µM] | Ki (Adenosine receptor A2b) [µM] | inhibition at 10 µM [2] [%] | inhibition at 10 µM [3] [%] | inhibition [4] [%] | inhibition [5] [%] | Ki (Adenosine receptor A3) [µM] | inhibition [6] [%] | Ki (Adenosine receptor A1 [7]) [µM] | Ki (Adenosine receptor A2a) [µM] | IC50 [8] [µM] | Ki (Adenosine receptor A1 [9]) [µM]
1 | Cn1c(=O)c2c(nc3n2CCCN3CC(=O)N2CCN(Cc3ccccc3)CC2)n(C)c1=O | 10 | > 0.3 | 55 | 4 | 0 | 23 | > 0.3 | -7 | > 1.5 | 14 | > 10 | 
2 | CCCn1c(=O)c2c(nc3n2CCCN3CC(=O)N2CCN(Cc3ccccc3)CC2)n(CCC)c1=O | > 10 | > 1 | 15 |  | 17 | 28 | > 1 | 0 | > 1.5 | 8.22 |  | 
3 | Cn1c(=O)c2c(nc3n2CCCN3CC(=O)N2CCN(Cc3ccc(Cl)cc3)CC2)n(C)c1=O | > 10 | > 1 | 30 |  | -1 | 23 | > 10 |  | > 1.5 | 9.42 |  | 
4 | CCn1c(=O)c2c(nc3n2CCCN3CCc2cccc(OC)c2)n(CC)c1=O | > 10 | > 1 | 33 |  | 31 |  | 3.41 | 29 | > 10 | 2.65 |  | 
5 | Cn1c(=O)c2c(nc3n2CCCN3c2ccc(Cl)c(Cl)c2)n(C)c1=O | 10 | > 1 | 50 | 12 | 28 | 12 | > 1 | 3 | > 10 | 4.7 | > 10 | 
6 | C#CCn1c(=O)c2c(nc3n2CCCN3CCc2cc(OC)c(OC)c(OC)c2)n(C)c1=O | > 10 | > 1 | 29 |  | 18 | 5 | > 1 | -2 | > 10 | 0.723 |  | 
7 | C#CCn1c(=O)c2c(nc3n2CCCN3Cc2ccc(OC)cc2)n(C)c1=O | 10 |  | 50 | 11 |  |  |  | 7 | 0.555 | 3.03 | > 10 | 10.2
8 | CCn1c(=O)c2c(nc3n2CCCN3CCc2ccc(OC)c(OC)c2)n(CC)c1=O | 5.87 | > 1 |  | 4 | 35 | 32 | > 10 | 15 | > 10 | 1.88 | > 10 | 
9 | CCn1c(=O)c2c(nc3n2CCCN3CCc2cc(OC)c(OC)c(OC)c2)n(CC)c1=O | > 10 | > 1 | 25 |  | 14 | 24 | > 10 | 6 | > 10 | 3.87 |  | 
10 | CCn1c(=O)c2c(nc3n2CCCN3c2ccc(O)cc2)n(CC)c1=O | 10 | > 1 | 56 | 11 | 30 | 29 | > 10 | 22 | > 10 | 10.9 | > 10 | 
11 | CCCn1c(=O)c2c(nc3n2CCCN3CC(=O)N2CCN(Cc3ccc(C(F)(F)F)cc3)CC2)n(CCC)c1=O | 2.98 | > 1 |  | 5 | 23 |  | 0.541 | 15 | > 1.5 | 7.31 | > 10 | 
